Data from PMC9592562 (Research and Practice in Thrombosis and Haemostasis, 2022).

What was measured:
aPL pool = assay: custom immunoassay; format: binding, human; settings: coated on plate (10 μg/ml); aPL pool 1/10 dilution; n = 9
[1] = system: aPL pool sera / IIa‐8.0‐biot‐2x; assay: inhibition of aPL binding to IIa‐8.0‐biot‐2x ELISA; format: biochemical, human; settings: preincubation 90 min, room temperature; 1, 10 and 100 μg/ml; n = 3–4; Figure 7A
In short: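 Pooled plasma from 11 APS patients (aPL pool sera) was preincubated for 90 min at room temperature with increasing concentrations (1, 10, 100) of monomeric peptide. It was then run in the anti-β2GP1 IgG ELISA on streptavidin-coated plates bearing the biotinylated dimeric peptide. Bound IgG was detected with anti-human secondary antibody (IRDye800CW or HRP) as fluorescence (AU) or A405. Mean ± SEM, n = 3–4.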

[2] = system: aPL from pool of plasma from 11 human patients; assay: surface plasmon resonance, aPL over immobilized biotinylated peptide; format: binding; settings: shape of stabilization curves; Figures 3C, 3D, 4E

Sequence | ability to interact with aPL compared with β2GP1 (aPL pool) | inhibition of aPL binding to IIa‐8.0‐biot‐2x, monomeric peptide [1] | sustained interaction / stability of binding with aPL [2]
VSRGGMRKFICPLTG [R39‐R43] | same ability to interact with aPL than β2GP1 | failed to significantly inhibit | 
VSRGGMRKKKKPLTG [Ib‐1‐biot] |  |  | neither R39‐R43‐biot nor Ib‐1‐biot have sustained interaction with aPL
